Laboratory results published in ChEMBL document CHEMBL1221399, “Antitumor Agents. 282. 2'-(R)-O-acetylglaucarubinone, a quassinoid from Odyendyea gabonensis as a potential anti-breast and anti-ovarian cancer agent” (J Nat Prod, 2010).
In brackets after ≈: the same amount, converted by molar mass. Activity calls are given as the source filed them.

Assays:
DU-145 = assay: Cytotoxicity against human DU145 cells; format: functional; conditions: read-out: ED50 (the source's name)
How it was run: (§1)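 Human tumour cell lines DU145, A549, KB and multidrug-resistant KB-VIN were exposed to the quassinoids, with paclitaxel as reference. ED50 was the mean concentration giving 50% effect under the defined assay condition, reported in µM.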

A549 = assay: Cytotoxicity against human A549 cells; format: functional; conditions: read-out: ED50 (the source's name); how it was run: as §1
KB = assay: Cytotoxicity against human KB cells; format: functional; conditions: read-out: ED50 (the source's name); how it was run: as §1
[1] = Cytotoxicity against human KBVIN cells; format: functional; conditions: read-out: ED50 (the source's name); how it was run: as §1
[2] = Growth inhibition of human KBVIN cells at 10 ug/ml; format: functional; conditions: read-out: GI
Mus musculus [3] = assay: Reduction of mammary gland ductal branching in […]/p53-deficient C57BL/6/129/Sv mouse model at 0.1 mg/kg, ip daily for 7 days measured post last dose by immunohistochemistry; format: functional
How it was run: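 Three-month-old Brca1/p53 conditional mutant mice (Cre, mixed C57BL/6 and 129/Sv background) given […] daily for 7 days. Dose is drawn from a 1 mg/mL DMSO stock, 10 µL mixed with 30 µL 40% PEG and 60 µL 0.9% NaCl at dosing. Controls get vehicle. Fourth-pair glands are whole-mounted, Carnoy-fixed 3 h and carmine alum-stained overnight. Branching points are counted relative to vehicle, two-tailed t-test.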

Mus musculus [4] = assay: Reduction of mammary gland ductal branching in […]/p53-deficient C57BL/6/129/Sv mouse model at 0.1 mg/kg, ip daily for 5 days measured post last dose by immunohistochemistry; format: functional, organism-based; parameters: dose 0.1 mg/kg
How it was run: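 Three-month-old Brca1/p53 conditional mutant mice (mixed C57BL/6 and 129/Sv background) dosed i.p. daily for 5 days, with vehicle controls. Fourth-pair mammary glands are whole-mounted, fixed in Carnoy's 3 h and stained overnight with carmine alum. Ductal branching points are scored against vehicle-treated mice, significance by two-tailed t-test.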

BT-474 = assay: Cytotoxicity against human BT474 cells; format: functional, cell-based
MCF7 [5] = assay: Cytotoxicity against human MCF7 cells; format: functional, cell-based
MCF7 [6] = assay: Cytotoxicity against human MCF7 cells overexpressing HER2; format: functional, cell-based
MDA-MB-468 = assay: Cytotoxicity against human MDA-MB-468 cells; format: functional, cell-based
MDA-MB-231 = assay: Cytotoxicity against human MDA-MB-231 cells; format: functional, cell-based
SK-BR-3 = assay: Cytotoxicity against human SK-BR-3 cells; format: functional, cell-based
[7] = Cytotoxicity against human HeyA8 cells; format: functional, cell-based; conditions: HEY A8
[8] = Cytotoxicity against human MSPC1 cells; format: functional, cell-based
[9] = Cytotoxicity against human 2774-C10 cells; format: functional, cell-based
[10] = Cytotoxicity against human HOC7 cells; format: functional, cell-based

CC[C@@](C)(OC(C)=O)C(=O)O[C@H]1C(=O)O[C@@H]2C[C@H]3C(C)=CC(=O)[C@@H](O)[C@]3(C)[C@H]3[C@@]4(O)OC[C@]32[C@@H]1[C@@H](C)[C@H]4O
EC50 (DU-145): 70 nM
EC50 (A549): 70 nM
EC50 (KB): 70 nM
EC50 [1]: 440 nM

CC[C@](C)(OC(C)=O)C(=O)O[C@H]1C(=O)O[C@@H]2C[C@H]3C(C)=C[C@H](O)[C@@H](O)[C@]3(C)[C@H]3[C@@]4(O)OC[C@]32[C@@H]1[C@@H](C)[C@H]4O
EC50 (DU-145): 830 nM
EC50 (A549): 3600 nM
EC50 (KB): 670 nM
inhibition of growth at 10 µg/mL [2]: < 50%

COC(=O)[C@@]12OC[C@]34[C@H]([C@@H](O)[C@@H]1O)[C@@]1(C)CC(=O)C(O)=C(C)[C@@H]1C[C@H]3OC(=O)[C@H](OC(=O)/C=C(\C)C(C)C)[C@@H]24
inhibition (Mus musculus [3]): Active
inhibition (Mus musculus [4]): Active

CC[C@](C)(OC(C)=O)C(=O)O[C@H]1C(=O)O[C@@H]2C[C@H]3C(C)=CC(=O)[C@@H](O)[C@]3(C)[C@H]3[C@@]4(O)OC[C@]32[C@@H]1[C@@H](C)[C@H]4O [2'-ACETOXY-GLAUCARUBINONE]
EC50 (DU-145): 40 nM
EC50 (A549): 60 nM
EC50 (KB): 50 nM
EC50 [1]: 420 nM
IC50 (BT-474): 28.4 µg/mL (≈ 52.9 µM)
IC50 (MCF7 [5]): 8.13 µg/mL (≈ 15.2 µM)
IC50 (MCF7 [6]): 0.013 µg/mL (≈ 0.0242 µM)
IC50 (MDA-MB-468): 0.016 µg/mL (≈ 0.0298 µM)
IC50 (MDA-MB-231): 0.077 µg/mL (≈ 0.144 µM)
IC50 (SK-BR-3): 0.014 µg/mL (≈ 0.0261 µM)
IC50 [7]: < 0.01 µg/mL
IC50 [8]: < 0.01 µg/mL
IC50 [9]: < 0.01 µg/mL
IC50 [10]: < 0.01 µg/mL

CCC(C)C(=O)O[C@H]1C(=O)O[C@@H]2C[C@H]3C(C)=CC(=O)[C@@H](O)[C@]3(C)[C@H]3[C@]4(O)OC[C@]32[C@@H]1[C@@H](C)[C@H]4O (stereo not given in full) [AILANTHINONE]
EC50 (DU-145): 90 nM
EC50 (A549): 130 nM
EC50 (KB): 180 nM
EC50 [1]: 370 nM

CCC(C)C(=O)O[C@H]1C(=O)O[C@@H]2C[C@H]3C(C)=C[C@H](O)[C@@H](O)[C@]3(C)[C@H]3[C@@]4(O)OC[C@]32[C@@H]1[C@@H](C)[C@H]4O (stereo not given in full) [EXCELSIN]
EC50 (DU-145): 4700 nM
EC50 (A549): 16000 nM
EC50 (KB): 4300 nM
inhibition of growth at 10 µg/mL [2]: < 50%

CC[C@](C)(O)C(=O)O[C@H]1C(=O)O[C@@H]2C[C@H]3C(C)=CC(=O)[C@@H](O)[C@]3(C)[C@H]3[C@@]4(O)OC[C@]32[C@@H]1[C@@H](C)[C@H]4O [GLAUCARUBINONE]
EC50 (DU-145): 470 nM
EC50 (A549): 880 nM
EC50 (KB): 440 nM
EC50 [1]: 1240 nM

CC(=O)O[C@H]1C(=O)[C@@]2(C)[C@H]([C@H](OC(=O)c3ccccc3)[C@]3(O)C[C@H](OC(=O)[C@H](O)[C@@H](NC(=O)c4ccccc4)c4ccccc4)C(C)=C1C3(C)C)[C@]1(OC(C)=O)CO[C@@H]1C[C@@H]2O [PACLITAXEL]
EC50 (DU-145): 3 nM
EC50 (A549): 8 nM
EC50 (KB): 7 nM
EC50 [1]: > 1000 nM
